According to ChEMBL document CHEMBL1165951, “Improved synthesis and in vitro/in vivo activities of natural product-inspired, artificial glutamate analogs” (Bioorg Med Chem, 2010):
The source made the active and inactive calls. No cut-off for these calls is given here.

How the values were obtained:
Rattus norvegicus [1] = species on record: Rattus norvegicus; experiment: Binding affinity to rat brain AMPA receptor at 10 uM by radioligand displacement assay
How it was run: (§1)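 Radioligand displacement at AMPA, kainate and NMDA ionotropic glutamate receptor sites in rat brain synaptic membranes, with test compound at 1 × 10−5 M.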

Rattus norvegicus [2] = species on record: Rattus norvegicus; experiment: Binding affinity to rat brain kainate receptor at 10 uM by radioligand displacement assay; how it was run: as §1
[3] = target: Glutamate NMDA receptor (Rattus norvegicus) (UniProt P35439+Q00959+Q00960+Q00961+Q62645+Q8VHN2+Q9R1M7); experiment: Binding affinity to rat brain NMDA receptor at 10 uM by radioligand displacement assay; how it was run: as §1
Mus musculus = experiment: Effect on neurological behavior in mouse assessed as induction of hyperactivity at 20 ug, icv up to 50 mins; assay type: functional, organism-based
How it was run: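 Racemic analog given to mice as a single intracranial (ICV) injection of 20 μg/mouse. Behaviour was then observed, with the type and duration of any change in activity recorded. Animals were kept according to the NRC Guide for the Care and Use of Laboratory Animals.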

Rattus norvegicus [4] = species on record: Rattus norvegicus; experiment: Binding affinity to glutamate receptor in rat hippocampal neurons assessed as reduction of action potential firing frequency at 10 uM by current- and voltage-clump electrophysiological analysis; assay type: tissue-based; details: Hippocampus
How it was run: (§2)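 Cultured hippocampal neurons were recorded by current clamp, read as action potential firing frequency, and by voltage clamp, read as charge transfer during spontaneous excitatory synaptic currents. The value is the percent reduction, n = 3.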

Rattus norvegicus [5] = species on record: Rattus norvegicus; experiment: Binding affinity to glutamate receptor in rat hippocampal neurons assessed as reduction of spontaneous excitatory synaptic current at 10 uM by current- and voltage-clump electrophysiological analysis; assay type: tissue-based; details: Hippocampus; how it was run: as §2

| SMILES | Activity (Rattus norvegicus [1]) | Activity (Rattus norvegicus [2]) | Activity [3] | Activity (Mus musculus) | inhibition (Rattus norvegicus [4]) | inhibition (Rattus norvegicus [5]) |
| --- | --- | --- | --- | --- | --- | --- |
| O=C(O)C[C@]12O[C@@H]3CCCCO[C@@H]3[C@H]1CN[C@@H]2C(=O)O | inactive | inactive | inactive | Active | – | – |
| O=C(O)C[C@]12O[C@@H]3[C@@H](O)[C@@H](O)CN[C@@H]3[C@H]1CN[C@@H]2C(=O)O (relative stereo) | – | – | – | inactive | – | – |
| O=C(O)C[C@]12O[C@@H]3[C@@H](O)[C@@H](O)CO[C@@H]3[C@H]1CN[C@@H]2C(=O)O | inactive | inactive | inactive | inactive | – | – |
| O=C(O)C[C@]12O[C@@H]3CCCO[C@@H]3[C@H]1CN[C@@H]2C(=O)O | inactive | inactive | inactive | Active | – | – |
| O=C(O)C[C@]12O[C@@H]3C=CCCO[C@@H]3[C@H]1CN[C@@H]2C(=O)O (relative stereo) | – | – | – | Active | – | – |
| O=C(O)C[C@]12O[C@@H]3C=CCN[C@@H]3[C@H]1CN[C@@H]2C(=O)O (relative stereo) | – | – | – | inactive | 52% | 31% |
| O=C(O)C[C@]12O[C@@H]3[C@@H](O)[C@@H](O)CCN[C@@H]3[C@H]1CN[C@@H]2C(=O)O (relative stereo) | – | – | – | inactive | – | – |
| O=C(O)C[C@]12O[C@@H]3C=CCCN[C@@H]3[C@H]1CN[C@@H]2C(=O)O (relative stereo) | – | – | – | inactive | – | – |
| O=C(O)C[C@]12O[C@@H]3CCCCN[C@@H]3[C@H]1CN[C@@H]2C(=O)O (relative stereo) | – | – | – | inactive | – | – |
| O=C(O)C[C@]12O[C@@H]3C=CCO[C@@H]3[C@H]1CN[C@@H]2C(=O)O (relative stereo) | – | – | – | inactive | – | – |
| O=C(O)C[C@]12O[C@@H]3[C@@H](O)[C@@H](O)CCO[C@@H]3[C@H]1CN[C@@H]2C(=O)O | inactive | inactive | inactive | Active | – | – |
| O=C(O)C[C@]12O[C@@H]3CCCN[C@@H]3[C@H]1CN[C@@H]2C(=O)O (relative stereo) | – | – | – | inactive | – | – |
